# Reference: ChEMBL document CHEMBL1629439, “High-throughput identification of antibacterials against methicillin-resistant Staphylococcus aureus (MRSA) and the transglycosylase” (Bioorg Med Chem, 2010)
# Legend:
# [1] = tested on: Mycolicibacterium smegmatis; experiment: Antimicrobial activity against Mycobacterium smegmatis BCRC 11565 after 18 to 24 hrs by alamar blue assay; type: functional; conditions: Mycolicibacterium smegmatis, BCRC 11565; read-out: MIC
# How it was run: (§1)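 Broth microdilution per NCCLS in Mueller-Hinton broth, 8-point twofold dilutions, 384-well format. Exponential-phase cells at 5 × 10^5 cells/ml incubated with compound 18–24 h at 37 °C, then 20% Alamar blue added and fluorescence read. MIC90 taken as the lowest concentration preventing at least 90% bacterial growth.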
# Staphylococcus aureus [2] = experiment: Antimicrobial activity against methicillin-resistant Staphylococcus aureus isolate NTUH4722 after 18 to 24 hrs by alamar blue assay; type: functional
# How it was run: (§2)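 Broth microdilution per NCCLS standard, Mueller-Hinton broth, 8-point twofold dilutions; exponentially growing cells at 5 10^5 cells/ml with compound, 18–24 h at 37 C; 20% Alamar blue added, fluorescence read; MIC90 taken as lowest concentration preventing at least 90% growth.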
# Staphylococcus aureus [3] = experiment: Antimicrobial activity against oxacillin- and methicillin-resistant Staphylococcus aureus isolate Sa-OXA-R2 after 18 to 24 hrs by alamar blue assay; type: functional; how it was run: as §2
# [4] = tested on: Stenotrophomonas maltophilia; experiment: Antimicrobial activity against Stenotrophomonas maltophilia ATCC 13637 after 18 to 24 hrs by alamar blue assay; type: functional; conditions: Stenotrophomonas maltophilia, ATCC 13637; read-out: MIC; how it was run: as §1
# Staphylococcus aureus [5] = experiment: Antimicrobial activity against methicillin-resistant Staphylococcus aureus ATCC 33592 after 18 to 24 hrs by alamar blue assay; type: functional; conditions: Staphylococcus aureus, ATCC 33592; read-out: MIC; how it was run: as §2
# Pseudomonas aeruginosa = experiment: Antimicrobial activity against Pseudomonas aeruginosa ATCC 25619 after 18 to 24 hrs by alamar blue assay; type: functional; conditions: Pseudomonas aeruginosa, ATCC 25619; read-out: MIC; how it was run: as §1
# Serratia marcescens = experiment: Antimicrobial activity against Serratia marcescens ATCC 14756 after 18 to 24 hrs by alamar blue assay; type: functional; conditions: Serratia marcescens, ATCC 14756; read-out: MIC; how it was run: as §1
# Escherichia coli = experiment: Antimicrobial activity against Escherichia coli ATCC […] after 18 to 24 hrs by alamar blue assay; type: functional; conditions: Escherichia coli; read-out: MIC; how it was run: as §1
# Acinetobacter baumannii = experiment: Antimicrobial activity against Acinetobacter baumannii ATCC 49139 after 18 to 24 hrs by alamar blue assay; type: functional; conditions: Acinetobacter baumannii, ATCC 49139; read-out: MIC; how it was run: as §1
# [6] = Inhibition of transglycosylase assessed as inhibition of NBD- labelled lipid II polymerization
# How it was run: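 100 µM NBD-labelled lipid II incubated 30 min with full-length PBP (EC, SA or Mtb) and 10 ng/µl N-acetylmuramidase in 50 mM Tris-HCl pH 8.0, 10 mM MgCl2, 0.1% Triton X-100, 10% DMSO, 15% MeOH. Supernatant run on anion-exchange HPLC with 20 mM–0.5 M ammonium acetate gradient. Inhibition calculated from substrate peak-area percentage. IC50 determined. S. aureus strains share one SA enzyme.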
# Staphylococcus aureus [7] = experiment: Antimicrobial activity against Staphylococcus aureus ATCC 29213 after 18 to 24 hrs by alamar blue assay
# Bacillus subtilis = experiment: Antimicrobial activity against Bacillus subtilis ATCC 23857 after 18 to 24 hrs by alamar blue assay; type: functional; how it was run: as §1
Structure (SMILES),MIC [1] [µg/mL],MIC (Staphylococcus aureus [2]) [µg/mL],MIC (Staphylococcus aureus [3]) [µg/mL],MIC [4] [µg/mL],MIC (Staphylococcus aureus [5]) [µg/mL],MIC (Pseudomonas aeruginosa) [µg/mL],MIC (Serratia marcescens) [µg/mL],MIC (Escherichia coli) [µg/mL],MIC (Acinetobacter baumannii) [µg/mL],IC90 [6] [µM],MIC (Staphylococcus aureus [7]) [µg/mL],MIC (Bacillus subtilis) [µg/mL]
O=C(Nc1ccc(Oc2ccc3ccccc3c2Cl)c(Cl)c1)c1cc(I)cc(I)c1O,0.5,≤ 0.03,≤ 0.03,16,8,16,16,8,16,> 100,8,< 0.03
O=C(Nc1cc(S(=O)(=O)c2ccc(Cl)cc2)ccc1Cl)c1cc(I)cc(I)c1O,0.5,≤ 0.03,≤ 0.03,16,8,16,16,8,16,100,8,< 0.03
O=C(c1ccc(Cl)cc1)c1cc(NC(=O)c2cc(Br)cc(Br)c2O)ccc1Br,0.5,≤ 0.03,≤ 0.03,16,≤ 2,16,16,8,16,100,≤ 2,< 0.03
O=C(Nc1cc(Cl)cc(C(=O)c2ccc(Cl)cc2)c1Cl)c1cc(Br)cc(Br)c1O,0.5,8,8,16,2,16,16,8,16,100,0.5,< 0.03
Cc1ccc(C(C)C)cc1Oc1ccc(Cl)cc1NC(=O)c1cc(Cl)ccc1O,0.5,≤ 0.03,≤ 0.03,16,0.5,16,16,8,16,100,0.5,< 0.03
O=C(Nc1ccc(NS(=O)(=O)c2ccc(Cl)cc2)cc1Cl)c1cc(Cl)ccc1O,0.5,≤ 0.03,≤ 0.03,16,32,16,16,8,16,> 100,16,< 0.03
Cc1ccc(C(C)C)c(Oc2ccc(Cl)cc2NC(=O)c2cc(Cl)cc(Cl)c2O)c1,0.5,≤ 0.03,≤ 0.03,16,0.25,16,16,8,16,50,1,< 0.03
O=C(Nc1ccc(Oc2ccc3ccccc3c2Cl)c(Cl)c1)c1cc(Cl)cc(Br)c1O,0.5,≤ 0.03,≤ 0.03,16,≤ 2,16,16,8,16,100,≤ 2,< 0.03
O=C(Nc1ccc(Oc2ccc(Cl)c3cccnc23)c(Br)c1)c1cc(Br)cc(Br)c1O,0.5,≤ 0.03,≤ 0.03,16,16,16,16,8,16,50,32,< 0.03
O=C(Nc1ccc(Sc2nc3ccccc3s2)c(Cl)c1)c1cc(Cl)cc(Cl)c1O,0.5,≤ 0.03,≤ 0.03,16,4,16,16,8,16,> 100,8,< 0.03
O=C(Nc1cc(Cl)ccc1Oc1ccc(Cl)c2ccccc12)c1cc(I)cc(I)c1O,0.5,≤ 0.03,≤ 0.03,16,≤ 2,16,16,8,16,50,4,< 0.03
O=C(Nc1cc(Cl)ccc1Oc1cccc2c(Br)cccc12)c1cc(Cl)cc(Br)c1O,0.5,≤ 0.03,≤ 0.03,16,≤ 2,16,16,8,16,100,4,< 0.03
O=C(Nc1cc(Cl)cc(C(=O)c2ccccc2)c1Cl)c1cc(Br)cc(Br)c1O,0.5,4,4,16,8,16,16,8,16,100,1,< 0.03
O=C(Nc1ccc(Sc2nc3ccccc3s2)c(Cl)c1)c1cc(Br)cc(Br)c1O,0.5,≤ 0.03,≤ 0.03,16,≤ 2,16,16,8,16,100,4,< 0.03
Cc1c(CCC(=O)O)c(=O)oc2c(C)c3occ(-c4ccc(Br)cc4)c3cc12,1,0.5,1,> 256,1,> 256,> 256,> 256,> 256,–,0.5,> 64
O=C(Nc1cccc2c1C(=O)NC2=O)c1ccc([N+](=O)[O-])o1,0.5,2,2,32,1,128,32,256,12,–,4,0.06
